Compound activity: PubChem, several laboratories
ASAP1 inh – inhibitors of human ASAP1 ArfGAP activity. 0.19% of 360,000 active. ASAP1-stimulated ARF1 GTP hydrolysis, GDP FP detection. inhibition, % at 16.5 µM. Q9ULH1. AID 624377; in the data active = inhibition above about 25%;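 note: 0% = vehicle with enzyme and substrate and 100% = no enzyme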
ARFGAP1 inh – inhibitors of rat ARFGAP1; Q62848; AID 651572; inhibition, % at 16.5 µM; 0.26% of 360,000 active; Arfgap1-stimulated ARF1 GTP hydrolysis, GDP FP detection;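 active = inhibition above a per-plate limit, mean inhibition of low control wells plus 3 SD, cut at about 25% in these data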;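 note: 0% = DMSO wells with enzyme and 100% = wells lacking Arfgap1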
Target sequence (Q62848 1-136 limits assumed): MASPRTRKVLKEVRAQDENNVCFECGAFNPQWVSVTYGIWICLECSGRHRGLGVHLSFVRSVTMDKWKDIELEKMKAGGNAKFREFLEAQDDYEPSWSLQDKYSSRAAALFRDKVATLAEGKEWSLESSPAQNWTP
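Material – truncated rat Arfgap1 GAP domain · Buffer or medium – HEPES-based buffer, pH 7.5 · Reagent – human ARF1(Δ1-17)-GTP substrate · Dosing – 16.5 µM single point, 1.26% DMSO · Schedule – GTP hydrolysis reaction 2 h at 25 °C · Technique – GDP detection by fluorescence polarization · Benchmarks – No-Arfgap1 wells (100%) versus DMSO full-reaction wells (0%) · Repeats – single replicate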
Calb FLC – C. albicans growth modulation with fluconazole; 0.57% of 300,000 active; growth inhibition, % (test concentration not listed); C. albicans CaCi-2 + fluconazole, Alamar Blue growth, 48 h;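 active = growth inhibition above about 58% in most replicates, limit read from the data, passing the limit was not always enough; inconclusive = exactly half the replicates above a set limit; inactive = most replicates below a set limit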;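 note: all wells also contain fluconazole at 8 µg/ml as a sub-toxic cotreatment; 0% = median of DMSO wells and 100% = median of geldanamycin control wells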
SKKanGAS inh – blocks kanamycin growth of S. pyogenes SKKanGAS strain; BacTiter-Glo, 6 h; inhibition, % at 7.5 µM; 1.3% of 300,000 active; AID 1662;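 active = mean replicate score, as percent of positive control median, at least 50; inconclusive = mean below 50 but one replicate at or above 50; inactive = mean and every replicate below 50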;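 note: strain carries kanamycin resistance gene driven by streptokinase promoter and grows in 40 µg/ml kanamycin; loss of luminescence reflects streptokinase promoter inhibition or plain growth inhibition; 0% = median of DMSO wells and 100% = positive control at its reference dose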
HGIII-sPLA2 inh – Blocks human group III sPLA2 activity; 0.56% of 370,000 active; QFRET BODIPY PC-A2 liposome hydrolysis, fluorescence; AID 743126; inhibition, % at 12.2 µM;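 active = inhibition above mean plus 3 SD of compounds lying within the high and low control bounds, cut at about 19% in these data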;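 note: 0% = median of test compound wells and 100% = no enzyme DMSO wells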
Target sequence (Q9NZ20 whole entry, looked up): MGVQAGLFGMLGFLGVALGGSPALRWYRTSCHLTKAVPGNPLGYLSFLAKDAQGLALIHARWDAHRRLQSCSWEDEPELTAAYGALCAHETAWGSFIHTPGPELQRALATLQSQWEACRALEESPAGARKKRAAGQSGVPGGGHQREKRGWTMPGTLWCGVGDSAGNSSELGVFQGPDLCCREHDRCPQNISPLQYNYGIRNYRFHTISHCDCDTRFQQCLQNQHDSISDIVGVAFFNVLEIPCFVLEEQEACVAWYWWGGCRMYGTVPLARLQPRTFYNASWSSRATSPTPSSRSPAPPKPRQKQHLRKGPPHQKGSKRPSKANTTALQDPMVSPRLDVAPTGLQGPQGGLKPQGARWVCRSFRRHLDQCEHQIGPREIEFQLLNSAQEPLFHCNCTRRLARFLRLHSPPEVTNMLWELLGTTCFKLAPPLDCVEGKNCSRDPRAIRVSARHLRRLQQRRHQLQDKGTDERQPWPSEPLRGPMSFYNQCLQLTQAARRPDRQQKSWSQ
* hit, by the source's call; ? = inconclusive; . = no result given. Most compounds without a hit are left out; they make up all but 2.3% or so of the library.

SMILES	ASAP1 inh	ARFGAP1 inh	Calb FLC	SKKanGAS inh	HGIII-sPLA2 inh
Cc1ccc(/C=C/c2ccc3cccc(O)c3n2)s1	-0.2	-10.7	-4.4	76.0*	2.4
O=C(CCC(=O)Nc1cccc(Cl)c1)N/N=C/c1cc([N+](=O)[O-])ccc1O	-0.3	-9.4	?	99.7*	-8.2
CN1/C(=C\C(=O)Nc2ccc(Cl)cc2)C(C)(C)c2ccccc21	5.7	2.3	-24.8	69.4*	17.5
CCCCOCCCNC(=O)C[C@H]1C[C@@]2(C(=O)OC)C(=C[C@H](C3CCCC3)O[C@@H]2C)N(CCc2ccc(OC)c(OC)c2)C1=O	.	.	.	.	-6.8
CCc1nc2ccc(C(=O)NCCc3c[nH]c4ccccc34)cn2c1N(C=O)CCC(C)C	6.2	0.5	.	.	-76.4
Cc1cc(C)n(-c2nc(NCCC(C)C)c3c4c(sc3n2)COC(C)(C)C4)n1	-5.8	-16.5	1.8	64.5*	-2.0
COC(=O)C1=C(C)N(C)C(=NCc2cc(OC)c(OC)c(OC)c2)NC1c1cccc(F)c1 (centres undefined)	2.1	13.8	.	.	-4.5
O=C(Nc1cccc(Cl)c1N1CCCC1)c1ccc(Br)o1	3.4	-6.2	4.4	70.3*	0.8
Cc1nnc(-c2ccccc2)c(=O)n1/N=C/c1c(O)ccc2ccccc12	-2.7	-11.6	-1.4	69.7*	-41.1
Cc1cc[n+](CC[n+]2ccc(C)cc2)cc1	15.6	-7.2	5.0	0.8	-1.0
COC(=O)c1ccc(Cn2ccc3ccc(-c4ccc5ccn(Cc6ccccc6)c5c4)cc32)cc1	.	.	.	.	-3.2
O=S1(=O)C=C(Sc2ccc(Cl)cc2)c2ccccc2C1Cc1ccc(F)cc1 (centres undefined)	-7.8	-11.7	.	.	-3.4
N#Cc1nc(-c2ccccc2F)oc1N1CCN(C(=O)c2ccco2)CC1	-7.2	-3.0	-8.2	20.9	9.1
CN1CCN(C(=O)c2cnn(-c3ccccc3)c2NC(=O)c2ccccc2)CC1	13.2	-4.9	93.7*	-0.3	2.5
O=C(CN(c1cccc(Br)c1)S(=O)(=O)c1ccccc1)N/N=C/c1cc([N+](=O)[O-])ccc1O	0.6	9.3	3.4	118.9*	-23.4
COc1ccc(/C=C/C(=O)NC(=S)NNC(=O)c2cccs2)cc1OC	8.6	2.0	-3.1	73.0*	6.4
CCCCCCCCCC(=O)NNC(=O)c1c(O)c2ccccc2n(CCC)c1=O	-2.3	9.5	5.7	100.6*	1.7
CCCn1c(=O)c(C(=O)Nc2ccccc2C(=O)OCC)c(O)c2ccccc21	.	.	-25.0	-22.6	.
CCCCCCCCC(=O)NNC(=O)c1c(O)c2ccccc2n(CCC)c1=O	-1.6	-10.8	-2.9	116.7*	7.3
COc1cc(/C=N\Nc2nc3ccccc3[nH]2)cc(OC)c1OC	9.1	-3.0	-0.1	93.6*	3.2
COC(=O)CSc1nnc(NC(=O)c2ccc3c(c2)OCO3)s1	-0.5	-1.0	-0.4	52.4*	4.5
COc1cccc(F)c1C(C[N+](=O)[O-])c1c(N)n(C)c(=O)n(C)c1=O (centres undefined)	-2.4	-3.9	101.3*	-5.1	19.1
Cc1nn2c(COc3ccc(NC(=O)C(C)C)cc3)nnc2c2ccccc12	-11.1	-5.2	-7.9	101.7*	0.0
Cc1[nH]c(-c2ccccn2)nc(=S)c1Cl	-0.9	2.0	-1.0	88.2*	4.6
O=C(NNC(=O)c1cccc2ccccc12)c1ccc(Cl)cc1Cl	-2.8	0.4	.	.	-18.2
SMILES	ASAP1 inh	ARFGAP1 inh	Calb FLC	SKKanGAS inh	HGIII-sPLA2 inh
Oc1[nH]c(=S)sc1/C=C1\C(c2ccccc2)=Nc2ccccc21	-7.0	8.2	1.5	76.2*	-4.7
CCN(CC)c1ccc(/C=N/Nc2nc3ccccc3[nH]2)c(O)c1	0.3	3.0	98.0*	94.1*	-31.8
COc1ccc(Cn2ccc3ccc(-c4ccc5ccn(C(=O)c6ccccc6OC)c5c4)cc32)cc1	.	.	.	.	0.6
CSc1nc(Sc2ccccc2Cl)c2ccccc2n1	5.6	-13.2	6.7	59.2*	-0.8
O=C(NCCCN1CCOCC1)c1ccc(NC(=O)C2COc3ccccc3O2)cc1 (centres undefined)	3.6	-1.7	8.6	3.4	-5.0
CC(=O)OCCCNc1cc(Sc2nc3ccccc3s2)c2nonc2c1[N+](=O)[O-]	.	.	15.5	91.5*	.
Cc1nn(-c2ccccc2)c(N2CCCC2)c1/C=N/NC(=O)c1ccccc1O	18.6	6.5	90.6*	4.6	-9.1
COc1ccc2c(c1)C[C@@H]1CC(C)(C)CN1S2(=O)=O	.	.	.	.	1.6
S=C(Nc1ccccc1)Nc1ccccn1	14.4	-1.1	.	.	10.2
O=C(Nc1ccc(F)cc1)c1ccc2c(c1)S(=O)(=O)N=C1CCCCCN12	11.2	6.7	.	.	-4.3
CCNc1nc(NCc2ccccc2)nc(SCC(N)=O)n1	-6.8	-0.9	2.2	1.3	7.2
COc1cc(C)ccc1NC(=O)Cc1csc(NC(=O)Nc2ccccc2OC)n1	9.2	6.7	-2.0	56.1*	0.2
CCC(NC(=O)CCc1c(C)c2cc3c(C)c(C)oc3cc2oc1=O)C(=O)N[C@@H](Cc1ccccc1)C(=O)O (some centres undefined)	5.7	7.8	-1.6	61.0*	-11.2
Cc1nc(N)nc(N)c1/C=C/C(C)(C)c1ccc(Cl)cc1	8.6	3.7	-12.2	96.9*	-4.6
COc1cc(C(=O)NNC(=S)NC(=O)/C=C/c2ccccc2)cc(OC)c1OC	-13.0	4.3	14.9	93.2*	12.5
COc1ccc2c(c1)c(/C=N/Nc1nc3ccccc3[nH]1)c(C)n2C	4.0	23.8	-19.7	71.2*	-0.6
C[C@@H](C(=O)NCCCCCC(=O)O)n1nnc2ccccc2c1=O	-8.2	-0.1	0.6	7.9	-0.5
O/N=C(\c1ccc(Cl)cc1Cl)c1ncc(C(F)(F)F)cc1Cl	4.7	2.6	-1.7	51.2*	-20.7
COc1ccc(-n2cc(-c3ccc(C)cc3)[n+]3c2SCC3)cc1	7.5	-8.6	107.0*	-13.6	2.6
O=C(NNc1ccccc1)C(=O)NNS(=O)(=O)c1ccc(CCCl)cc1	6.1	-9.3	86.1*	0.4	4.9
Cc1ccc2ccc(C(Nc3ccccc3)c3ccc(C(C)C)cc3)c(O)c2n1 (centres undefined)	10.1	6.2	.	.	14.6
O=C(Nc1ccc(F)cc1)OCCCN1C(=O)CCC12CCCCC2	.	.	.	.	3.5
Cc1[nH]n(-c2nc(-c3ccc(Cl)cc3)cs2)c(=O)c1N=Nc1ccc(O)cc1	-10.1	-1.5	-2.8	60.8*	-5.5
Cc1ccccc1NS(=O)(=O)c1ccc(C)c(C(=O)N2CCOCC2)c1	-10.8	9.0	2.5	52.1*	1.1
COCCCN1C(=O)[C@H](CC(=O)N2CCCC2)[C@]2(C(=O)OC)CCCCC=C12	.	.	.	.	3.1
CCOC(=O)[C@]12CCC=C1N(Cc1ccccc1)C(=O)[C@H](CC(=O)N1CCN(C(=O)c3ccco3)CC1)C2	4.7	6.0	.	.	6.3
Cc1cc(=O)n(-c2ccc(O)cc2)[nH]1	0.1	-7.7	6.5	-2.9	-3.8
O=C(Nc1ccc(Br)c2ccccc12)c1ccc2ccccc2c1O	9.2	-10.8	18.6	99.6*	-15.4
CCOc1ccc2nc(NC(=S)N(C)C)sc2c1	7.3	-1.6	103.8*	17.7	-11.6
